Bioassay records from PubChem BioAssay.
APJ antagonist: APJ receptor antagonism; CHO-K1 APJ beta-arrestin complementation, luminescence; inhibition, % at 20 µM; hit rate 0.32% among 330,000; AID 2521;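 active means inhibition above about 40% at 20 µM, limit read from the data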;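 further: cells challenged with 10 nM apelin-13 agonist together with compound; plate controls were apelin-13 plus DMSO wells for no effect and DMSO wells lacking apelin-13 for full effect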
m5-HT2A agonist: agonists of mouse serotonin 5-HT2A receptor (HTR2A) | CHO-K1 mHTR2A beta-arrestin complementation, luminescence; percent of 30 µM serotonin response | activation, % at 7.6 µM | hit rate 0.66% among 360,000 | P35363;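 active means activation above a run cutoff, the mean activation of all tested compounds plus 3 SD, cut at about 14% in these data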;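 further: 0% = plate median of compound wells and 100% = 30 µM serotonin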
CXCR6 block: blocks human CXCR6 beta-arrestin recruitment; hit rate 0.36% among 360,000; AID 602244; O00574; inhibition, % at 20 µM; CHO-K1 PathHunter CXCR6 beta-arrestin, luminescence; in the data active means inhibition above about 34%, passing the limit was not always enough;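 further: antagonist mode with CXCL16 agonist at 10 nM final; 0% = 10 nM CXCL16 with DMSO and 100% = unstimulated wells without agonist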
APJ agonist: agonists of human APJ apelin receptor. P35414. CHO-K1 APJ PathHunter beta-arrestin, luminescence; 0% DMSO wells, 100% apelin. activation, % at 20 µM. hit rate 0.11% among 330,000. AID 2520;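 active means activation more than six SD over the plate average, tested at 20 µM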;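 further: 0% = DMSO alone and 100% = apelin-13 at 10 nM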
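system = engineered CHO-K1 APJ arrestin reporter cells | input = 1000 cells per well | timing = overnight seeding, 90 min compound at 25 °C, 1 h detection | measured by = enzyme-fragment complementation luminescence | read-out = beta-arrestin recruitment to APJ as agonist activity, luminescent signal | control set = negative DMSO alone, positive Apelin-13 at 10 nM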
EBI2 block: antagonists of human EBI2 receptor | EBI2 beta-arrestin recruitment, luminescence, 7a,25-OHC stimulated | inhibition, % at 5 µM | P32249 | AID 651636 | hit rate 0.81% among 360,000; in the data active means inhibition above about 38%;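 further: enzyme fragment complementation signal reports receptor beta-arrestin coupling in cells; 0% = agonist plus DMSO wells and 100% = wells without agonist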
CCR6 antag: antagonists of human CCR6 receptor | P51684 | CHO-K1 CCR6 PathHunter beta-arrestin, luminescence, CCL20-stimulated | inhibition, % at 20 µM | hit rate 0.49% among 340,000 | AID 493098;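 active means compounds whose inhibition of the agonist-driven luminescence signal at 20 µM reaches about 50%, limit read from the data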;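 further: cells stimulated with CCL20 at 14 nM final; plate controls were DMSO with CCL20 for no effect and DMSO without agonist for full effect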
Target sequence (P51684 whole entry, looked up): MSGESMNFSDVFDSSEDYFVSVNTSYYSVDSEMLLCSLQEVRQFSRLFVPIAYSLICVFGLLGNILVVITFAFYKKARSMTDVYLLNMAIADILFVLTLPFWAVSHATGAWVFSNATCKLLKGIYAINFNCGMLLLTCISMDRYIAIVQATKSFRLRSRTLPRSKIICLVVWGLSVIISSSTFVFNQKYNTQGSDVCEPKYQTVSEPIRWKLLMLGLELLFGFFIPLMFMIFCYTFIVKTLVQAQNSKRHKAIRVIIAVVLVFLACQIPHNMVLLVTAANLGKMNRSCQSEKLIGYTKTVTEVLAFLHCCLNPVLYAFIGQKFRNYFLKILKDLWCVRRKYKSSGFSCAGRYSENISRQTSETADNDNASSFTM
APJ antag confirm: APJ receptor antagonism confirmation; APJ beta-arrestin recruitment, luminescence, antagonist mode; inhibition, % at 20 µM; AID 2766; shares compounds with APJ antagonist; hit rate 66% among 950; in the data active means inhibition above about 50%
Starred values were filed as active, the others as inactive; / = not tested or not shown. An excerpt weighted towards active compounds, which were near 2.1% of everything screened.

SMILES	APJ antagonist	m5-HT2A agonist	CXCR6 block	APJ agonist	EBI2 block	CCR6 antag	APJ antag confirm
S=C(N/N=C/c1ccc(Cl)cc1)N1CCOCC1	41*	0	39	-7	-1	55*	60*
CSc1ccc(/C=C(\NC(=O)c2ccco2)C(=O)N2CCCCC2)cc1	-34	4	-2	-3	1	15	/
Cc1ccc(S(=O)(=O)Nc2cccc3cccnc23)cc1	76*	-8	70*	-17	30	86*	96*
COc1ccccc1CCn1c(N)cc(=O)[nH]c1=O	6	7	8	0	-9	-2	/
O=C(CSc1nc2nc3c(cc2c(=O)n1-c1ccccc1)CCCC3)Nc1ccccc1	10	-2	0	-1	17	11	/
CC(C)N1CCc2c(sc(NC(=O)c3cc(-c4cccs4)nc4ccccc34)c2C(N)=O)C1	46*	5	17	-15	6	62*	65*
COc1ccc(NC(=O)Nc2ncn(Cc3cccc(C(F)(F)F)c3)n2)cc1OC	3	-6	-3	6	3	-7	/
O=c1c2cc([N+](=O)[O-])cc([N+](=O)[O-])c2[nH]n1-c1ccccc1	41*	-8	39	-9	10	56*	76*
O=C(Nc1ccccc1-c1ccccc1)c1ccccc1	10	-4	-4	-3	-1	6	/
Cc1cc(C(=O)NNc2ccc(C)c(C)c2)no1	42*	1	17	-12	3	22	114*
CCCCCOC(=O)c1c(N)n(CCOC)c2nc3ccccc3nc12	43*	11	8	-11	11	9	-3
C(=C\c1ccccc1)/CN1CCN(C(c2cccc3ccccc23)c2nnnn2C2CCCC2)CC1 (stereo not drawn)	/	-7	13	/	30	/	/
COc1cc(NC(=O)C2CC(c3c(F)cccc3Cl)=NO2)cc(OC)c1OC (stereo not drawn)	8	1	-1	4	-8	-7	/
CC1(C)CC(=O)C=C(NNC(=O)c2ccccc2O)C1	18	4	2	-2	-5	1	/
O=C(NNc1ccc(O)cc1)c1ccc(Br)cc1	86*	-1	70*	-15	59*	101*	139*
COc1ccccc1C(=O)NCC(=O)NCC1(N2CCCCC2)CCCCC1	5	-4	1	-3	1	-2	/
O=C(c1cccs1)c1cn(CC(=O)N2CCc3ccccc3C2)c2ccccc12	43*	1	0	-22	-3	25	28
CCOC(=O)C1CCCN(C2=NC(=O)/C(=C/c3ccc(OC)cc3OC)S2)C1 (stereo not drawn)	7	1	6	-2	10	12	/
O=C(O)c1cccc(Nc2ccc([N+](=O)[O-])c3nonc23)c1	41*	-9	36	-6	9	58*	78*
Cc1ccc(NC(=O)Nc2ccc3c(c2)OCO3)c(Br)c1	41*	-7	-1	4	-3	10	16
O=C(O)Cn1nc(C(F)(F)F)c2c1CCCCC2	-8	5	-8	4	-2	-10	/
Cc1ccc(OCC(=O)Nc2ccc3c(c2)OCO3)c(C)c1	66*	2	1	-3	3	5	45
O=C(NC(=S)NCc1ccccc1)c1ccccc1F	3	-1	6	0	2	14	/
CCC(CO)NC(=O)c1ccc(-c2nn(C)c(=O)c3ccccc23)cc1 (stereo not drawn)	50*	-3	3	1	-3	-6	16
Cc1cccc(Cc2cnc(N3C(=N)SC(c4ccccc4)C3=O)s2)c1 (stereo not drawn)	-4	2	15	0	-6	40	/
SMILES	APJ antagonist	m5-HT2A agonist	CXCR6 block	APJ agonist	EBI2 block	CCR6 antag	APJ antag confirm
COC(=O)c1[nH]c(=O)c2ccccc2c1O	43*	-2	0	-17	10	68*	-12
O=C(CSc1nncs1)Nc1ccc(Cl)cc1C(F)(F)F	1	5	-8	-2	-4	10	/
Cc1ccc(C(=O)NCCN2CCN(C(=O)c3ccc(C)c(C)c3)CC2)cc1C	5	-9	3	-4	13	2	/
CCCNC(=O)N(C)C[C@@H]1Oc2ncc(-c3ccncc3)cc2C(=O)N([C@H](C)CO)C[C@@H]1C	/	1	-4	/	-5	/	/
Cc1ccc(/C=C/C(=O)c2c(C)nc3ccccn23)cc1	9	2	1	1	21	-27	/
COC(=O)c1sc(N)c(C(=O)OC)c1COC(=O)c1c(C)noc1C	46*	-18	58*	-8	25	70*	96*
COCCOC(=O)c1c(N)n(CCCN2CCOCC2)c2nc3ccccc3nc12	-6	3	8	-5	-6	5	/
CCN(CC)S(=O)(=O)c1cc(OC)ccc1N=Nc1ccc(O)c2ncccc12	43*	-8	36	-3	3	55*	49
Cc1ccc(NC(=O)CN2C(=O)CC(C)S(=O)(=O)c3ccccc32)cc1 (stereo not drawn)	16	8	-2	1	-4	-3	/
O=C(CSc1cccc[n+]1[O-])Nc1ccccc1Oc1ccccc1	28	-2	10	-4	2	12	/
O=C(CNc1ccccc1C(=O)O)c1ccccc1	41*	3	68*	-14	1	79*	149*
COc1ccc(Cl)cc1C(=O)NNC(=S)NC(=O)c1ccc(F)c(F)c1	40*	4	28	-6	5	47	12
COc1cccc2sc(Nc3nnc(-c4cccs4)o3)nc12	42*	-6	13	-6	16	29	3
O=C(CN1C(=O)C2CC=CCC2C1=O)OCC(=O)c1ccc(Cl)c([N+](=O)[O-])c1 (stereo not drawn)	79*	3	58*	-32	14	79*	149*
COc1cc(/C=C/C(=O)OCC(=O)N(C)C2CCS(=O)(=O)C2)ccc1OC(F)F (stereo not drawn)	11	5	5	1	-5	2	/
CCc1nc2ccc(C(=O)N3CCCC(C(N)=O)C3)cn2c1N(C)Cc1ccc(OC)cc1 (stereo not drawn)	/	3	9	/	-7	/	/
O=[N+]([O-])c1ccc(N/N=C/c2c[nH]c3ccccc23)cc1	43*	-13	31	-13	42*	58*	79*
Cc1cc(C(=O)NNc2ccc(Cl)cc2)no1	24	2	8	-6	13	18	/
CCOC(=O)c1cnc(Nc2nc3ccccc3o2)nc1CSC(=S)N(CC)CC	46*	2	18	-7	26	44	8
O=C(O)c1cccc(Nc2nc3ccccc3nc2NS(=O)(=O)c2ccccc2)c1	8	-4	-5	-4	-5	-4	/
